Most compounds without a hit are left out; they make up all but 1.1% or so of the library.
HCV core dimer: HCV core protein dimerization inhibition | AID 1899 | 300,000 compounds, 0.33% hits | inhibition, % at 5 µM | TR-FRET GST/Flag-core106 dimerization, 1536-well;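 active = inhibition above the mean of all tested compounds plus 3 SD, set per screening campaign, cut at about 45% in these data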
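System – GST-tagged and Flag-tagged HCV core protein residues 1-106 · Repeats – one well for each compound · Technique – TR-FRET 671 and 617 nm emission · Doses – one concentration, 5 µM, in 0.5% DMSO · Times – 4 h, 22.5 °C incubation · Also added – Eu donor and XL665 acceptor anti-tag antibodies · Measure – percent inhibition of core106 dimerization signal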
NR2E3 ag-1: activates human NR2E3 receptor | CHO-S Gal4-NCOR/VP16-NR2E3 two-hybrid, luciferase | inhibition of corepressor binding, % at 3.98 µM | Q9Y5X4 | 360,000 compounds, 0.35% hits;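 active = inhibition above the mean of all tested compounds plus 3 SD, cut at about 70% in these data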;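 note: higher means lower luciferase signal from less NR2E3 corepressor binding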
NR2E3 ag-2: activates human photoreceptor nuclear receptor NR2E3; inhibition of corepressor binding, % at 4.78 µM; AID 2300; Q9Y5X4; GST-NR2E3/biotin-RetCOR TR-FRET, 1536-well; 320,000 compounds, 0.12% hits;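 active = percent inhibition above the cutoff of mean plus 3 SD of all tested compounds, set per screening campaign, cut at about 20% in these data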
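System: GST-NR2E3 and biotin-RetCOR proteins; probe or stimulus: 7 nM biotin-RetCOR; doses: compound at 4.8 µM, single dose; schedule: Compound–protein incubation for 5 h at 4 °C; detection: time-resolved FRET; read-out: percent inhibition; controls: biotin wells as high control, 0.6% DMSO wells as low control; format: 1536-well plates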
MT1-MMP act inh: inhibitors of human MT1-MMP activation | HT1080 RFP-PRO-GFP cells, GFP/RFP ratio fluorescence, overnight; percent of plate control window, DMSO zero | GFP/RFP ratio change, % at 20 µM | 360,000 compounds, 0.061% hits;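 active = GFP/RFP ratio change of at least 30% with cell ATP level not reduced by more than half and red fluorescence within 50% of control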
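Test system: HT1080 cells expressing an RFP-PRO-GFP fluorescent reporter construct / Compound dosing: single-point 20 µM compound, 1% DMSO / Schedule: cells overnight before dosing, compound overnight, 37 °C, 5% CO2 / Evaluation: GFP/RFP fluorescence ratio / Control set: DMSO and RFP-L50D-GFP cell wells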
DAGLB inh: diacylglycerol lipase beta (human) inhibition. HEK293T DAGLB membrane lysate, EnzChek fluorogenic substrate. 340,000 compounds, 0.059% hits. inhibition, % at 5.17 µM; in the data active = inhibition above about 34%
Target sequence (Q8NCG7 whole entry, looked up): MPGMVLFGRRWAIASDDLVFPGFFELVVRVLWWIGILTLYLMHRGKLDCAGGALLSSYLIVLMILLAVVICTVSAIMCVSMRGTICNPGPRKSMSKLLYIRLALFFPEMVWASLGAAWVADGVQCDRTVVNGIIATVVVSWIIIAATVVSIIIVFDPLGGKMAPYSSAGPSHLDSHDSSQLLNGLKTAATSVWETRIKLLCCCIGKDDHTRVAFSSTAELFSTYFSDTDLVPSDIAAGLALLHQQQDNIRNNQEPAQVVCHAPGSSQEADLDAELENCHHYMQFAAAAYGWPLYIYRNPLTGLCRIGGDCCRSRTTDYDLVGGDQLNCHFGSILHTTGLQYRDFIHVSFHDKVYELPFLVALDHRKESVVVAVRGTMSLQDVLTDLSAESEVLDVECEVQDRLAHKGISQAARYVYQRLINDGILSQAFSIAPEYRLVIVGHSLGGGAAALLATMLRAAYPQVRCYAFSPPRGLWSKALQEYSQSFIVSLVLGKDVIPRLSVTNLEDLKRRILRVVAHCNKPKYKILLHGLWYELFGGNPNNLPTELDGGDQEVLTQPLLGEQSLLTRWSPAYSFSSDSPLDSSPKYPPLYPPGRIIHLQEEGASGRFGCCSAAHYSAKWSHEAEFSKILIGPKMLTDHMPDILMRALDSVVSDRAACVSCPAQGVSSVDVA
Vif imaging: inhibitors of HIV Vif; 340,000 compounds, 0.35% hits; HEK293T cells, Vif self-association by quenched fluorescence, imaging, 24 h; inhibition, % at 7.49 µM; AID 602346; in the data active = inhibition above about 50%, passing the limit was not always enough; inconclusive = no clear call, values can overlap the other calls; inactive = below about 31%
NR2E3 agonist cf: confirmation of human NR2E3 nuclear receptor agonists; shares compounds with NR2E3 ag-2; cell-free NR2E3 corepressor release, TR-FRET, 5 h; AID 2379; 360 compounds, 39% hits; activation (reported as inhibition), % at 3.98 µM; in the data active = activation above about 20%
PPARg-NCOR2 ctr: counter-screen for NR2E3 agonists: human PPARgamma-NCOR2 interaction agonists | shares compounds with NR2E3 ag-2 | TR-FRET PPARg-NCOR2 coregulator interaction, biochemical | inhibition, % at 3.98 µM | 360 compounds, 45% hits | AID 504787; in the data active = inhibition above about 20%
Each line names hits and unclear results; the compound was inactive in the other large screens (follow-up assays come after a bar, where shown).

CC1(C(=O)NC2CCCCC2)CCC(=O)N1CC(F)(F)F (stereo unspecified)	none (no result: HCV core dimer, NR2E3 ag-2, DAGLB inh, Vif imaging)
Cc1nc(NCCN2CCOCC2)c2oc3ccccc3c2n1	none
COc1ccc(S(=O)(=O)N2CCCOC2CNC(=O)C(=O)NCc2cccnc2)cc1 (stereo unspecified)	none
CC(=O)c1sc(NC(=O)C(C)Oc2ccc3c(C)cc(=O)oc3c2)nc1C (stereo unspecified)	none
Cc1cc(C)c(NS(=O)(=O)c2cccc3cccnc23)c(C)c1	none
CC1(C(=O)NS(=O)(=O)c2cccs2)CCN1C(=O)c1ccccc1CCc1ccccc1 (stereo unspecified)	none (no result: HCV core dimer, NR2E3 ag-2, DAGLB inh)
COc1cccc2c1NC(C(=O)O)C1CC=CC21 (stereo unspecified)	NR2E3 ag-2 22.5 | NR2E3 agonist cf inactive | PPARg-NCOR2 ctr inactive
Cc1nc(-c2ccc(Br)cc2)ccc1C(=O)O	NR2E3 ag-2 24.7 | NR2E3 agonist cf inactive | PPARg-NCOR2 ctr inactive
CCOc1ccc2[nH]c3c(N4CCN(c5ccccn5)CC4)ncnc3c2c1	none
COCCNC(=O)C1(C)CCCN(CCOc2ccc(Cl)cc2)C1 (stereo unspecified)	none (no result: HCV core dimer, NR2E3 ag-2, DAGLB inh)
O=C(Nc1nc(-c2ccccn2)cs1)c1ccc(Cl)s1	none
Cc1ccc(O)c(C2=Nc3ccccc3N=C(c3ccco3)C2)c1	NR2E3 ag-2 30.5 | NR2E3 agonist cf inactive | PPARg-NCOR2 ctr inactive
COc1cc(CNS(=O)(=O)c2ccc3c(c2)CC(C)N3C(=O)C2CCC2)cc(OC)c1OC (stereo unspecified)	none
O=c1[nH]cnc2c1ncn2[C@@H]1O[C@H](CO)[C@@H](O)[C@H]1O	none
CCC(C(=O)Nc1c(C)cccc1C)n1c(-c2ccc(=O)[nH]c2)nc2ccccc21 (stereo unspecified)	none (no result: HCV core dimer, NR2E3 ag-1, NR2E3 ag-2, DAGLB inh, Vif imaging)
S=c1nc(Cc2ccccc2)[nH]c2ccccc12	NR2E3 ag-2 22.9, Vif imaging 68.0 | NR2E3 agonist cf inactive | PPARg-NCOR2 ctr inactive
CCN(CC(=O)NC(C)(C)C)Cc1nc2c(Br)cc(Br)cc2c(=O)[nH]1	NR2E3 ag-2 21.6 | NR2E3 agonist cf 33.0 | PPARg-NCOR2 ctr 29.1
O=C(C1=C(O)C(=O)N(CCN2CCOCC2)C1c1cccnc1)c1cc2ccccc2o1 (stereo unspecified)	NR2E3 ag-2 32.4 | NR2E3 agonist cf inactive | PPARg-NCOR2 ctr inactive
S=C(c1ccc(-c2cccc(Cl)c2)o1)N1CCCCC1	NR2E3 ag-2 30.2 | NR2E3 agonist cf inactive | PPARg-NCOR2 ctr inactive
CCOc1ccc(OCC)c(S(=O)(=O)NCc2cccnc2)c1	none
CCCCc1nnc(NC(=O)CSc2nc(O)c(Cc3ccccc3)c(=O)[nH]2)s1	NR2E3 ag-2 25.9 | NR2E3 agonist cf inactive | PPARg-NCOR2 ctr inactive
CN(Cc1cnc2nc(N)nc(N)c2n1)c1ccc(C(=O)NC(CCC(=O)O)C(=O)O)cc1C(F)(F)F (stereo unspecified)	none (no result: HCV core dimer, NR2E3 ag-2, MT1-MMP act inh)
CN(C)CCCN1C(=O)C(O)=C(C(=O)c2cc3ccccc3o2)C1c1ccccc1 (stereo unspecified)	NR2E3 ag-2 30.3 | NR2E3 agonist cf 27.2 | PPARg-NCOR2 ctr 28.3
CC(=O)NC1=NN(C(C)=O)C(C)(c2ccc(C)o2)S1 (stereo unspecified)	none
CC(C)(Oc1ccc(Cl)cc1)C(=O)Nc1ccc(S(=O)(=O)Nc2ncccn2)cc1	none
c1coc(-c2nc(-c3ccco3)c(-c3ccco3)nc2-c2ccco2)c1	HCV core dimer 73.2, NR2E3 ag-2 41.7 (no result: Vif imaging) | NR2E3 agonist cf inactive | PPARg-NCOR2 ctr inactive
c1ccc(-c2csc3ncnc(NCCCN4CCOCC4)c23)cc1	none
Cn1nc(C(=O)N2CCC(C(N)=O)CC2)c2c1-c1ccccc1SC2	NR2E3 ag-2 26.7 (no result: Vif imaging) | NR2E3 agonist cf inactive | PPARg-NCOR2 ctr inactive
S=c1nc(COc2ccccc2)[nH]c2ccccc12	NR2E3 ag-2 30.9 | NR2E3 agonist cf inactive | PPARg-NCOR2 ctr inactive
CSc1nc(N)nc2c1ncn2CC(=O)N1CCN(c2ccccn2)CC1	none (no result: HCV core dimer, NR2E3 ag-2)
COc1cccc2[nH]c3c(N4CCc5ccccc5C4)ncnc3c12	none (no result: NR2E3 ag-1, MT1-MMP act inh, DAGLB inh, Vif imaging)
Cc1nc2ccc(Br)cc2c(-c2ccccc2)c1C(=O)O	NR2E3 ag-2 46.5 | NR2E3 agonist cf 58.6 | PPARg-NCOR2 ctr 54.0
O=C(C1=C(O)C(=O)N(CC2CCCO2)C1c1ccc(Cl)cc1Cl)c1ccco1 (stereo unspecified)	NR2E3 ag-2 29.6, Vif imaging inconclusive | NR2E3 agonist cf 24.0 | PPARg-NCOR2 ctr 25.2
N#Cc1ccc(Cl)cc1NC(=O)COC(=O)c1ccc2c(c1)OCCO2	NR2E3 ag-2 35.5 | NR2E3 agonist cf 38.6 | PPARg-NCOR2 ctr 40.7
COc1ccc(OC)c2c1C(=O)c1ccccc1C2=O	none (no result: NR2E3 ag-1, MT1-MMP act inh, DAGLB inh, Vif imaging)
Cc1ccc(C2C(C(=O)c3cc4ccccc4o3)=C(O)C(=O)N2CCN2CCOCC2)cc1 (stereo unspecified)	NR2E3 ag-2 19.9 | NR2E3 agonist cf 25.2 | PPARg-NCOR2 ctr 24.8
COC(=O)c1sc(NC(=S)NNC(=O)c2c(Br)c(C)nn2C)c(C(=O)OC)c1C	NR2E3 ag-2 62.4 | NR2E3 agonist cf inactive | PPARg-NCOR2 ctr inactive
OC(c1ccc(F)cc1)c1nc(-c2cc3ccccc3o2)cs1 (stereo unspecified)	none (no result: HCV core dimer, NR2E3 ag-2, DAGLB inh)
CCOc1ccccc1NC(=O)CSc1nc(N)c(C#N)cc1C#N	NR2E3 ag-2 43.1 | NR2E3 agonist cf 33.5 | PPARg-NCOR2 ctr 54.3
COc1cc2oc(=O)c(Br)c(C)c2c(OC)c1OC	NR2E3 ag-2 19.8 | NR2E3 agonist cf inactive | PPARg-NCOR2 ctr inactive
O=C(c1cc(COc2c(F)cccc2F)on1)N1CCC(c2ccccc2F)C1 (stereo unspecified)	none
C=CC[C@@H](CC(=O)OC(C)(C)C)C(=O)OC[C@H]1CCCN1C(=O)[C@@H](CC=C)CC(=O)N(CCO)Cc1ccccc1	none (no result: HCV core dimer, NR2E3 ag-2)
C/C(=N\N=c1/scc(C)n1Cc1ccco1)c1cccc([N+](=O)[O-])c1	none
O=C(CCN1C(=O)/C(=C/c2ccc3c(c2)OCO3)SC1=S)Nc1cccc(C(=O)O)c1	none
CC1Cc2cc(/C(O)=C3/C(=O)C(=O)N(Cc4ccco4)C3c3cccs3)ccc2O1 (stereo unspecified)	NR2E3 ag-2 22.3 | NR2E3 agonist cf inactive | PPARg-NCOR2 ctr inactive
O=C(C1CC1)N1CCc2cc(S(=O)(=O)NCCCN3CCCCC3)ccc21	none
